From ChEMBL document CHEMBL1126715, “Synthesis and tissue distribution of (m-[125I]iodobenzyl)trozamicol ([125I]MIBT): potential radioligand for mapping central cholinergic innervation” (J Med Chem, 1993)

Experiments:
[1] = species on record: Rattus norvegicus; assay: Effect of vesamicol on the accumulation in rat brain in group 2 (n=3); assay type: ADME, organism-based; settings: in vivo
[2] = species on record: Rattus norvegicus; assay: Effect of vesamicol on the accumulation in rat brain in group 1 (n=3); assay type: ADME, organism-based; settings: in vivo
How it was run: (§1)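 Male Wistar rats (n = 4/group) given iv vehicle (100 μL 50% aqueous EtOH) or dl-vesamicol (1.01 μmol/kg); 15 min later iv radiotracer (2.0 μCi in 100 μL 50% aqueous EtOH); killed 30 min post-tracer. Blood by cardiac puncture, organs weighed and γ-counted vs 1:100 injected-dose dilution; % dose/g tissue (range); tissue/blood ratios.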

[3] = species on record: Rattus norvegicus; assay: Tissue distribution in rat liver after 30 minutes (n=3); assay type: ADME, organism-based; settings: in vivo, 0.5 h
How it was run: (§2)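 Male Wistar rats (200-350 g) under ether anesthesia; radiotracer (3-5 μCi in 0.1 mL 50% aqueous ethanol) given iv. At 5, 30, 60 and 180 min, blood was drawn by cardiac puncture and animals were killed by cardiectomy. Organs were weighed and γ-counted against a 1:100 dilution of the injected dose. Results are given as % injected dose/g tissue; ratios are taken between tissue levels.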

[4] = species on record: Rattus norvegicus; assay: Tissue distribution in rat heart after 180 minutes (n=3); assay type: ADME, organism-based; settings: in vivo, 3 h; how it was run: as §2
[5] = species on record: Rattus norvegicus; assay: Tissue distribution in rat thyroid after 5 minutes (n=3); assay type: ADME, organism-based, Thyroid gland; settings: in vivo
How it was run: (§3)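 Male Wistar rats (200-350 g) under ether, iv [125I]tracer (3-5 μCi in 0.1 mL 50% aqueous EtOH). At 5, 30, 60 or 180 min, blood taken by cardiac puncture and the rat killed by cardiectomy. Organs weighed and γ-counted against 1:100 dilutions of the injected dose; results in % injected dose/g, with range.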

[6] = Ratio of tissue distribution between rat heart and blood after 180 min; assay type: ADME, organism-based; how it was run: as §2
[7] = species on record: Rattus norvegicus; assay: Ratio of tissue distribution between rat brain and blood after 180 min; assay type: ADME, organism-based; settings: 3 h
How it was run: (§4)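 Male Wistar rats (200-350 g) under ether anesthesia, iv radiotracer (3-5 μCi in 0.1 mL 50% aqueous ethanol). At 5, 30, 60, 180 min blood taken by cardiac puncture, animal killed by cardiectomy; organs weighed, γ-counted against 1:100 injected-dose dilution; % injected dose/g tissue; brain/blood ratio.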

[8] = species on record: Rattus norvegicus; assay: Effect of vesamicol on the accumulation in rat gonads in group 2 (n=3); assay type: ADME, organism-based; settings: in vivo; how it was run: as §1
[9] = species on record: Rattus norvegicus; assay: Effect of vesamicol on the accumulation in rat muscle in group 2 (n=3); assay type: ADME, organism-based, Muscle tissue; settings: in vivo; how it was run: as §1
[10] = species on record: Rattus norvegicus; assay: Tissue distribution in rat gonads after 5 minutes (n=3); assay type: ADME, organism-based, Gonad; settings: in vivo; how it was run: as §2
[11] = species on record: Rattus norvegicus; assay: Tissue distribution in rat muscle after 30 minutes (n=3); assay type: ADME, organism-based; settings: in vivo, 0.5 h; how it was run: as §3
[12] = Ratio of effect of vesamicol on the accumulation between rat heart and blood in group 1; assay type: ADME, organism-based; how it was run: as §1
[13] = species on record: Rattus norvegicus; assay: Effect of vesamicol on the accumulation in rat thyroid in group 2 (n=3); assay type: ADME, organism-based, Thyroid gland; settings: in vivo; how it was run: as §1
[14] = species on record: Rattus norvegicus; assay: Tissue distribution in rrat heart after 60 minutes (n=3); assay type: ADME, organism-based; settings: in vivo, 1 h; how it was run: as §2
[15] = species on record: Rattus norvegicus; assay: Tissue distribution in rat gonads after 180 minutes (n=3); assay type: ADME, organism-based, Gonad; settings: in vivo, 3 h; how it was run: as §2
[16] = species on record: Rattus norvegicus; assay: Effect of vesamicol on the accumulation in rat spleen in group 1 (n=3); assay type: ADME, organism-based; settings: in vivo; how it was run: as §1
[17] = species on record: Rattus norvegicus; assay: Tissue distribution in rat thyroid after 180 minutes (n=3); assay type: ADME, organism-based, Thyroid gland; settings: in vivo, 3 h; how it was run: as §2
[18] = species on record: Rattus norvegicus; assay: Tissue distribution in rat brain after 60 minutes (n=3); assay type: ADME, organism-based; settings: in vivo, 1 h; how it was run: as §2
[19] = species on record: Rattus norvegicus; assay: Tissue distribution in rat blood after 180 minutes (n=3); assay type: ADME, organism-based; settings: in vivo, 3 h; how it was run: as §2
[20] = species on record: Rattus norvegicus; assay: Ratio of tissue distribution between rat brain and blood after 5 min; assay type: ADME, organism-based; settings: brain, 5 min; how it was run: as §4
[21] = species on record: Rattus norvegicus; assay: Effect of vesamicol on the accumulation in rat lung in group 2 (n=3); assay type: ADME, organism-based; settings: in vivo
[22] = species on record: Rattus norvegicus; assay: Tissue distribution in rat spleen after 30 minutes (n=3); assay type: ADME, organism-based; settings: in vivo, 0.5 h; how it was run: as §2
[23] = species on record: Rattus norvegicus; assay: Ratio of tissue distribution between rat heart and blood after 30 min; assay type: ADME, organism-based; settings: other tissue, 0.5 h; how it was run: as §2
[24] = species on record: Rattus norvegicus; assay: Tissue distribution in rat lung after 5 minutes (n=3); assay type: ADME, organism-based; settings: in vivo; how it was run: as §2
[25] = species on record: Rattus norvegicus; assay: Ratio of tissue distribution between rat heart and blood after 60 min; assay type: ADME, organism-based; settings: other tissue, 1 h; how it was run: as §2
[26] = species on record: Rattus norvegicus; assay: Effect of vesamicol on the accumulation in rat blood in group 2 (n=3); assay type: ADME, organism-based; settings: in vivo; how it was run: as §1
[27] = species on record: Rattus norvegicus; assay: Effect of vesamicol on the accumulation in rat gonads in group 1 (n=3); assay type: ADME, organism-based; settings: in vivo
[28] = species on record: Rattus norvegicus; assay: Effect of vesamicol on the accumulation in rat spleen in group 2 (n=3); assay type: ADME, organism-based; settings: in vivo; how it was run: as §1
[29] = species on record: Rattus norvegicus; assay: Tissue distribution in rat heart after 30 minutes (n=3); assay type: ADME, organism-based; settings: in vivo, 0.5 h; how it was run: as §3
[30] = species on record: Rattus norvegicus; assay: Tissue distribution in rat kidney after 60 minutes (n=3); assay type: ADME, organism-based; settings: in vivo, 1 h; how it was run: as §2
[31] = species on record: Rattus norvegicus; assay: Effect of vesamicol on the accumulation in rat kidney in group 1 (n=3); assay type: ADME, organism-based; settings: in vivo
[32] = species on record: Rattus norvegicus; assay: Tissue distribution in rat gonads after 30 minutes (n=3); assay type: ADME, organism-based, Gonad; settings: in vivo, 0.5 h; how it was run: as §2
[33] = species on record: Rattus norvegicus; assay: Tissue distribution in rat blood after 30 minutes (n=3); assay type: ADME, organism-based; settings: in vivo, 0.5 h; how it was run: as §2
[34] = species on record: Rattus norvegicus; assay: Ratio of tissue distribution between rat heart and blood after 5 min; assay type: ADME, organism-based; settings: other tissue, 5 min; how it was run: as §2
[35] = Ratio of effect of vesamicol on the accumulation between rat brain and blood in group 2; assay type: ADME, organism-based; how it was run: as §1
[36] = species on record: Rattus norvegicus; assay: Tissue distribution in rat brain after 180 minutes (n=3); assay type: ADME, organism-based; settings: in vivo, 3 h; how it was run: as §3

O[C@@H]1CCN(Cc2cccc([125I])c2)C[C@H]1N1CCC(c2ccccc2)CC1 (stereo in doubt; (-))
Dose/g [1]: 0.34%
Dose/g [2]: 0.68%
Dose/g [3]: 2.35%
Dose/g [4]: 0.5%
Dose/g [5]: 2.67%
Kp at 3 h [6]: 5.32
Ratio [7]: 9.87
Dose/g [8]: 0.16%
Dose/g [9]: 0.16%
Dose/g [10]: 0.19%
Dose/g [11]: 0.3%
Kp [12]: 2.75
Dose/g [13]: 4.56%
Dose/g [14]: 0.58%
Dose/g [15]: 0.2%
Dose/g [16]: 1.05%
Dose/g [17]: 11.55%
Dose/g [18]: 0.83%
Dose/g [19]: 0.1%
Ratio [20]: 4.27
Dose/g [21]: 1.59%
Dose/g [22]: 1.24%
Ratio [23]: 6.87
Dose/g [24]: 5.9%
Ratio [25]: 5.97
Dose/g [26]: 0.12%
Dose/g [27]: 0.15%
Dose/g [28]: 0.8%
Dose/g [29]: 0.75%
Dose/g [30]: 3.13%
Dose/g [31]: 2.45%
Dose/g [32]: 0.23%
Dose/g [33]: 0.11%
Ratio [34]: 6.07
Kp [35]: 5.59
Dose/g [36]: 0.92%
